Measurements reported in ChEMBL document CHEMBL1140263, “Structure-based design, synthesis, and study of potent inhibitors of beta-ketoacyl-acyl carrier protein synthase III as potential antimicrobial agents” (J Med Chem, 2005).

target: T1, Beta-ketoacyl-[acyl-carrier-protein] synthase III (Enterococcus faecalis (strain ATCC 700802 / V583), UniProt Q820T1); assay: Inhibitory concentration against Enterococcus faecalis beta-Ketoacyl-acyl carrier protein synthase III
T1 sequence (Q820T1 whole entry): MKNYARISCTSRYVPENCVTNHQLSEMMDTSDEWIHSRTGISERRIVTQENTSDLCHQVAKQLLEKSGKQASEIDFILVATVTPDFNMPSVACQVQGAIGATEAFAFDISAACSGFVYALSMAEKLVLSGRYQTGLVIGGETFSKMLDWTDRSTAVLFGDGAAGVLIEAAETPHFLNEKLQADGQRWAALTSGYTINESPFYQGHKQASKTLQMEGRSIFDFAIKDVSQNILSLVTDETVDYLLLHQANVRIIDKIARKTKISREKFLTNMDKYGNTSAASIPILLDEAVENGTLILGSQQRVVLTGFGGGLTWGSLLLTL
How it was run: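 Coupled FabD/FabH radiometric assay with His-tagged or tagless FabH expressed in E. coli BL21(DE3). The mix held 100 mM sodium phosphate pH 7.0, 2 mM DTT, 1 mM MgCl₂, 12.5 µM E. coli holo-ACP, 10 nM FabD and 3-5 nM FabH. Malonyl-CoA was added for 1 min, then acetyl-CoA plus [³H]acetyl-CoA, NADH and NADPH for 19 min. TCA-precipitated protein was counted by liquid scintillation; DMSO ≤2% final.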

IC50 [µM]	Structure (SMILES)
8.4	CCN(CC)S(=O)(=O)c1cc(C(=O)Nc2ccccc2C(=O)O)ccc1F
2.7	O=C(Nc1ccccc1C(=O)O)c1cccc(Oc2ccccc2)c1
22	O=C(Nc1ccccc1C(=O)O)c1ccc(-c2cn[nH]c2)c(Oc2ccccc2)c1
1.1	O=C(Nc1ccccc1C(=O)O)c1ccc(Br)c(Oc2ccccc2)c1
2.2	CCN(CC)S(=O)(=O)c1cc(C(=O)Nc2ccccc2C(=O)O)ccc1N1CCCCC1
1.6	CCN(CC)S(=O)(=O)c1cc(C(=O)Nc2ccccc2C(=O)O)ccc1Br
6.1	CCN(CC)S(=O)(=O)c1cc(C(=O)Nc2ccccc2C(=O)O)ccc1Oc1ccccc1
0.41	O=C(Nc1ccccc1C(=O)O)c1ccc(-c2ccc(O)cc2)c(Oc2ccccc2)c1
185	O=C(Nc1ccccc1C(=O)O)c1ccc(N2CCNCC2)c(Oc2ccccc2)c1
10.1	O=C(Nc1ccsc1C(=O)O)c1cccc(Oc2ccccc2)c1
25	CN1CCN(c2ccc(C(=O)Nc3ccccc3C(=O)O)cc2Oc2ccccc2)CC1
0.29	O=C(Nc1ccccc1C(=O)O)c1ccc(N2CCCCC2)c(Oc2ccccc2)c1
